PubChem BioAssay AID1480 (NMMLSC, 2009)
This is one part of the list. A number with no mark means an inactive call.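 The calls were made as follows: active = fluorescence in ABCG2-expressing cells above the plate's control-well mean plus 3 SD (cut at about 15 in these data); inactive = the rest.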

Assay: green-channel fluorescence of compounds in IgMXP3 cells – cell-based, 488/530 nm, flow cytometry, artefact control for ABC transporter inhibitor project, confirmation (AID 1480);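 also: median cell fluorescence with compound minus that of DMSO-treated control cells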
Conditions: compound autofluorescence 488/530 nm, at 6.6 µM, active compounds read high
How it was run: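 Assay system: drug-resistant ABCG2-expressing IgMXP3 cells, unlabeled with substrate. Quantity: 3 million cells/mL final. Medium: JC-1 kit assay buffer. Probe or stimulus: no JC-1 substrate. Dosing: single dose, test compound at 6.6 µM final. Times: Cell–compound exposure 10 min, 25 °C, end-over-end rotation. Measured by: flow cytometry, FL1 green emission. Controls: DMSO vehicle wells.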

COC(=O)COc1cc(C)cc2oc(=O)c3c(c12)CCCC3
fluorescence: 1.36
